Calls of active or inactive are those of the source. The rule behind the calls is not given here.
Tests used:
[1] = biological target: T1, Reduced folate transporter (Homo sapiens) (UniProt P41440); assay: Inhibition of human RFC-mediated [3H]MTX transport in Chinese hamster PC43-10 cells at 10 uM; type: cell-based
T1 sequence (whole entry): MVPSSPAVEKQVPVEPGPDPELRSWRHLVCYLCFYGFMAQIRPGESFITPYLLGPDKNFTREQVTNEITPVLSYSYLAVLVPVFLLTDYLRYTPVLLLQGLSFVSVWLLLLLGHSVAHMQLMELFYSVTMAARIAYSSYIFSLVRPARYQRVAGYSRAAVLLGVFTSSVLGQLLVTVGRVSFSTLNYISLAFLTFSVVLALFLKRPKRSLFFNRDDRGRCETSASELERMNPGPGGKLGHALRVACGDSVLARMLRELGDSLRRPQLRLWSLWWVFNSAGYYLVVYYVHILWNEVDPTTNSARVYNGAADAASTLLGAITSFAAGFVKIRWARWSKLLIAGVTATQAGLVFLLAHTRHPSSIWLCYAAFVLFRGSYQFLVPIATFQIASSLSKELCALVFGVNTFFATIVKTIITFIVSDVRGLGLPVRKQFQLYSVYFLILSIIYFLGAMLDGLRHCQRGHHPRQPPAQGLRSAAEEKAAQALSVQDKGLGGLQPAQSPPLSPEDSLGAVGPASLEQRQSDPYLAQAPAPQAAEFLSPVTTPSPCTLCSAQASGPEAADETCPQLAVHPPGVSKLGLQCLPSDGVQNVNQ

[2] = biological target: Folate receptor beta (Homo sapiens) (UniProt P14207); assay: Displacement of [3H]folic acid from human FRbeta in Chinese hamster D4 cells; type: cell-based
Summary of the method: (§1)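 Cells were acid-stripped (pH 3.5 acetate buffer) and washed in ice-cold HEPES-buffered saline, pH 7.4. They were then incubated 15 min at 0°C with 50 nM [3H]folic acid (0.5 Ci/mmol) and a range of unlabeled ligand concentrations. Bound label was normalized to Lowry protein. […] Mean of 3 experiments.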

KB [3] = assay: Antiproliferative activity against human RFC and FRalpha expressing human KB cells in presence of folic acid
R2 = assay: Antiproliferative activity against human RFC expressing Chinese hamster R2 cells
[4] = Antiproliferative activity against human FRbeta expressing Chinese hamster D4 cells in presence of folic acid; details: Cricetulus griseus
[5] = biological target: T2, Trifunctional purine biosynthetic protein adenosine-3 (Homo sapiens, UniProt P22102)
T2 sequence (P22102 whole entry): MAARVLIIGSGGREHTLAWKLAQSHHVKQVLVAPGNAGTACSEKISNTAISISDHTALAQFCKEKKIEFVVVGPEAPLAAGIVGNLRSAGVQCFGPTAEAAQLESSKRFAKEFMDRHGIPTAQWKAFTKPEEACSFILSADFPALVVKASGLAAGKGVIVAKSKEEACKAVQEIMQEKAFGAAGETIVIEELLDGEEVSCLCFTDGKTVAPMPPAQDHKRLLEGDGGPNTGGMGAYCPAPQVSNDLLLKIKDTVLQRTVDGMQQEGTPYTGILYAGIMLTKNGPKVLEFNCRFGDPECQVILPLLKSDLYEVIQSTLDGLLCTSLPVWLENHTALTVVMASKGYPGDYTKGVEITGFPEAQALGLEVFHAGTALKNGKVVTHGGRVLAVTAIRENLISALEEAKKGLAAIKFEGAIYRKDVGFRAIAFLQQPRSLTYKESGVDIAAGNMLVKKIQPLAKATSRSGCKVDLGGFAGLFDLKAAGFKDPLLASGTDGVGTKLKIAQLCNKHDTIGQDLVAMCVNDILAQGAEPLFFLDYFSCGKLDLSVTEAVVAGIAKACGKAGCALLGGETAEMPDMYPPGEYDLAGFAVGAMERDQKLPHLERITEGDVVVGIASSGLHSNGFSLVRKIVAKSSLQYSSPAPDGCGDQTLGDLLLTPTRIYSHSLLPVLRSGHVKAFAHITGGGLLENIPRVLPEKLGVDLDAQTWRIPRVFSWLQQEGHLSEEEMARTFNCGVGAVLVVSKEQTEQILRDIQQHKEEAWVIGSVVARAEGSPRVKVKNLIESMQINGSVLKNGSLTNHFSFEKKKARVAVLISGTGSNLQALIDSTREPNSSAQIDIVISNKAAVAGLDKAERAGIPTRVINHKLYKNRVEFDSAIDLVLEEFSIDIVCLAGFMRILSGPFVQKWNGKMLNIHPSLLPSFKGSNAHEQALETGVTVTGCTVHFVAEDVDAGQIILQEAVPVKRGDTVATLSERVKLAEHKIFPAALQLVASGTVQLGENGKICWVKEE

[6] = Antiproliferative activity against human FRalpha expressing Chinese hamster RT16 cells in presence of folic acid; details: Cricetulus griseus
IGROV-1 [7] = assay: Antiproliferative activity against human RFC and FRalpha expressing human IGROV1 cells in presence of folic acid
[8] = biological target: T1, Reduced folate transporter (Homo sapiens); assay: Inhibition of human RFC-mediated [3H]MTX transport expressed in Chinese hamster PC43-10 cells; type: cell-based; design: concentration or dose not given beside the values; details: concentration not given here
[9] = biological target: T3, Trifunctional purine biosynthetic protein adenosine-3 (Mus musculus, UniProt Q64737); assay: Inhibition of mouse recombinant GARFTase
T3 sequence (Q64737 whole entry): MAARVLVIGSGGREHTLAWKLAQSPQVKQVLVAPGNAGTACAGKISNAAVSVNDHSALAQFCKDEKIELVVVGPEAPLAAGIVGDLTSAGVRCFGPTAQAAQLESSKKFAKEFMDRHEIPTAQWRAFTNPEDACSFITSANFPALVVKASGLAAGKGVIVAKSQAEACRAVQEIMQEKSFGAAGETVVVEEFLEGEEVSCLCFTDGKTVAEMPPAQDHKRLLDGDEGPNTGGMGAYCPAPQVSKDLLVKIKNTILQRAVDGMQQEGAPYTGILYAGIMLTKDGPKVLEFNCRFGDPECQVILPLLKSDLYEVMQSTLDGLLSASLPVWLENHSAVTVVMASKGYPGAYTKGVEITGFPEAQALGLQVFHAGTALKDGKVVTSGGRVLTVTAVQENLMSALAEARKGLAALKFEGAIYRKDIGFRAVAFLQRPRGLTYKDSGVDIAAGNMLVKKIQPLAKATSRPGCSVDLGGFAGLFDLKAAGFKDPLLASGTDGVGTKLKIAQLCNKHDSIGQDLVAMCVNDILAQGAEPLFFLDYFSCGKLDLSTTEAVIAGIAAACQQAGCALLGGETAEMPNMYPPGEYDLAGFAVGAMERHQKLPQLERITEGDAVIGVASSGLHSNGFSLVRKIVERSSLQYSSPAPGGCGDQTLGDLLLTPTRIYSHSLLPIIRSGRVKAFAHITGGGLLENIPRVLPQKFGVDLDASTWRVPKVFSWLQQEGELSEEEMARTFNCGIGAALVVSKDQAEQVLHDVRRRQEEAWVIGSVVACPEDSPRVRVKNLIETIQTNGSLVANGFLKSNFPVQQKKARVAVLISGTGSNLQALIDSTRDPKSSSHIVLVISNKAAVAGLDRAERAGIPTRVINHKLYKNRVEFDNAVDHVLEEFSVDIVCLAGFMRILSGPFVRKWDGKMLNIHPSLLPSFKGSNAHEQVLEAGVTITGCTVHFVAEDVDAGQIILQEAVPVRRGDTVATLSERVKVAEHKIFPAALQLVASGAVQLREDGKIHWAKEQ

[10] = biological target: Folate receptor alpha (Homo sapiens) (UniProt P15328); assay: Displacement of [3H]folic acid from human FRalpha in Chinese hamster RT16 cells; type: cell-based; summary of the method: as §1
[11] = Antiproliferative activity against human RFC expressing Chinese hamster PC43-10 cells; details: Cricetulus griseus
cells [12] = details: Cricetulus griseus, RT16
cells [13] = details: Cricetulus griseus, D4
IGROV-1 [14] = assay: Antiproliferative activity against human RFC and FRalpha expressing human IGROV1 cells
KB [15] = assay: cells; details: Homo sapiens, read-out: INH
KB [16] = assay: cells; details: Homo sapiens

Folate receptor beta (Homo sapiens), sequence (P14207 17-230 limits assumed): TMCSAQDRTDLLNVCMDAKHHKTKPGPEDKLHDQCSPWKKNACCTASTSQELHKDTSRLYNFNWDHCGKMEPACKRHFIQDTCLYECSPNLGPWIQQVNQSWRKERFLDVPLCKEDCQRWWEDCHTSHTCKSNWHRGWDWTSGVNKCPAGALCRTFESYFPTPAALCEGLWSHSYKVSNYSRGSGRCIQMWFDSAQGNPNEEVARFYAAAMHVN
Folate receptor alpha (Homo sapiens), sequence (P15328 25-234 limits assumed): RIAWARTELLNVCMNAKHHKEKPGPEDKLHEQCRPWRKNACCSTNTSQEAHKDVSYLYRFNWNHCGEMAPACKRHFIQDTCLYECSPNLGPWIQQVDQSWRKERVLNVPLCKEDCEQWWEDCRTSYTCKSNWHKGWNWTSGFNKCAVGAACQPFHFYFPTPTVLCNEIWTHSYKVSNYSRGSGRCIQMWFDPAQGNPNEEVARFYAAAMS

| inhibition [1] [%] | Compound | Activity [2] | IC50 (KB [3]) [nM] | IC50 (R2) [nM] | IC50 [4] [nM] | IC50 [6] [nM] | IC50 (IGROV-1 [7]) [nM] | inhibition [8] [%] | IC50 [9] [nM] | Activity [10] | IC50 [11] [nM] | also measured |
| --- | --- | --- | --- | --- | --- | --- | --- | --- | --- | --- | --- | --- |
| 60 | CN(Cc1cnc2nc(N)nc(N)c2n1)c1ccc(C(=O)N[C@@H](CCC(=O)O)C(=O)O)cc1 [METHOTREXATE] |  |  |  |  |  |  |  |  |  |  |  |
|  | Nc1nc2[nH]c(CCCCCc3ccc(C(=O)N[C@@H](CCC(=O)O)C(=O)O)cc3)cc2c(=O)[nH]1 | Active | > 1000 | > 1000 | > 1000 | > 1000 | > 1000 | < 20 | 2260 | Active | > 1000 | IC50 [5]: 7.2 nM |
|  | Nc1nc2[nH]c(CCCCCCc3ccc(C(=O)N[C@@H](CCC(=O)O)C(=O)O)cc3)cc2c(=O)[nH]1 | Active | > 1000 | > 1000 | > 1000 | > 1000 | > 1000 | < 20 | 2510 | Active | > 1000 | IC50 (cells [12]): 162 nM; IC50 (cells [13]): 198 nM; IC50 [5]: 8.6 nM; IC50 (IGROV-1 [14]): 309 nM |
|  | Nc1nc2[nH]c(CCCCc3ccc(C(=O)N[C@@H](CCC(=O)O)C(=O)O)cc3)cc2c(=O)[nH]1 | Active | > 1000 | > 1000 |  | > 1000 | > 1000 | < 20 | 150 | Active | > 1000 | inhibition at 1 µM (KB [15]): > 97% |
|  | Nc1nc2[nH]c(Cc3ccc(C(=O)N[C@@H](CCC(=O)O)C(=O)O)cc3)cc2c(=O)[nH]1 |  | > 1000 | > 1000 | > 1000 | > 1000 | > 1000 | < 20 | > 20000 |  | > 1000 | IC50 (KB [16]): > 1000 nM; IC50 (cells [12]): > 1000 nM; IC50 (cells [13]): > 1000 nM; IC50 [5]: > 1000 nM; IC50 (IGROV-1 [14]): > 1000 nM |
|  | Nc1nc2ccc3ccc(CNc4ccc5c(c4)CN([C@@H](CCC(=O)O)C(=O)O)C5=O)cc3c2c(=O)[nH]1 |  | 32 |  |  | > 1000 |  |  |  |  |  | IC50 (KB [16]): 5.8 nM |
|  | COc1cc(NCc2ccc3nc(N)nc(N)c3c2C)cc(OC)c1OC [TRIMETREXATE] |  |  |  | 6.1 |  | 8.6 |  |  |  |  |  |
| 60 | Nc1nc2[nH]cc(CCc3ccc(C(=O)N[C@@H](CCC(=O)O)C(=O)O)cc3)c2c(=O)[nH]1 [PEMETREXED] |  |  |  |  |  | 200 |  |  |  |  |  |
| 60 | Nc1nc(=O)c2c([nH]1)NCC(CNc1ccc(C(=O)N[C@@H](CCC(=O)O)C(=O)O)cc1)N2C=O (stereo partly specified) |  |  |  |  |  |  |  |  |  |  |  |
|  | Nc1nc2[nH]c(CCCc3ccc(C(=O)N[C@@H](CCC(=O)O)C(=O)O)cc3)cc2c(=O)[nH]1 | Active | > 1000 | 448 | > 1000 | > 1000 | > 1000 | < 20 | 2440 | Active | 304 |  |
|  | Cc1nc(=O)c2cc(CN(C)c3ccc(C(=O)N[C@@H](CCC(=O)O)C(=O)O)s3)ccc2[nH]1 [RALTITREXED] |  |  |  |  |  |  |  |  |  |  | inhibition at 1 µM (KB [15]): > 99% |
| 60 | Nc1nc2c(c(=O)[nH]1)C[C@@H](CCc1ccc(C(=O)N[C@@H](CCC(=O)O)C(=O)O)cc1)CN2 [LOMETREXOL] |  |  |  | 275 | 188 |  |  |  |  |  |  |

From ChEMBL document CHEMBL1156629, “Synthesis and discovery of high affinity folate receptor-specific glycinamide ribonucleotide formyltransferase inhibitors with antitumor activity” (J Med Chem, 2008)
